Test results as given in ChEMBL document CHEMBL1125712 (J Med Chem, 1991).
Activity calls are given as the source filed them. The calls are words filed in the database; no cut-off is given here.

What was measured:
[1] = system: Rattus norvegicus; test: Compound was evaluated in vivo for the inhibition of sorbitol accumulation administered orally at a dose of 5 mg/kg; Not significant; assay type: functional, organism-based; design: dose 5 mg/kg
[2] = biological target: T1, Aldo-keto reductase family 1 member B1 (Homo sapiens, UniProt P15121); test: Inhibition of aldose reductase (aldo-keto reductase, AKR1B1) isolated from human placenta.
[3] = Compound was evaluated for the apparent pKa (dioxane/water) in the ratio 1:1; assay type: physicochemical; conditions: dioxane/water 1:1
[4] = organism: Rattus norvegicus; test: Compound was tested for the inhibition of sorbitol accumulation in washed rat erythrocytes.
[5] = Partition coefficient (logP); assay type: physicochemical; conditions: octanol/water
[6] = biological target: T2, Aldo-keto reductase family 1 member B1 (Rattus norvegicus, UniProt P07943); test: Compound was tested for the inhibition of the rat lens aldose reductase using the substrate as glyceraldehyde
[7] = Compound was evaluated for the apparent pKa (dioxane/water) the ratio 2:1; assay type: physicochemical; conditions: dioxane/water 2:1
[8] = biological target: T2, Aldo-keto reductase family 1 member B1; test: Compound was tested for the inhibition of the rat lens aldose reductase using the substrate as glucose.
[9] = system: Rattus norvegicus; test: Compound was evaluated for the ED50(acute) in male Sprague-Dawley rats(n=4) treated with streptozotocin (85 mg/kg intravenously).; assay type: functional
Procedure, shortened: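 Streptozotocin-diabetic rats (85 mg/kg iv) dosed by oral gavage, aqueous suspension or solution, at 4, 7 and 24 h. Killed at 27 h. […] ED50 from log linear regression.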

[10] = Compound was evaluated for the partition coefficient (octanol/pH 7.4 buffer); assay type: physicochemical
Procedure, shortened: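 Partition measured between n-octanol and pH 7.4 buffer.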

[11] = system: Rattus norvegicus; test: Compound was evaluated for the ED50(chronic) in male Sprague-Dawley rats(n=5) treated with streptozotocin (85 mg/kg intravenously).; conditions: oral
[12] = organism: Homo sapiens; test: Compound was tested for the inhibition of sorbitol accumulation in washed human erythrocytes.; assay type: functional
[13] = system: Rattus norvegicus; test: Compound was evaluated for the ED50(chronic) in male Sprague-Dawley rats(n=5) treated with streptozotocin (85 mg/kg intravenously).; conditions: oral; remark: listed apart in the source
[14] = biological target: T1, Aldo-keto reductase family 1 member B1; test: Compound was evaluated for its ability to inhibit the aldose reductase isolated from human placentae; Inactive at 10E-4 M
[15] = system: aldose reductase (Rattus norvegicus); test: In vivo inhibition of sorbitol accumulation in the rat following 10 mg/kg p.o. administration.; conditions: at 10 mg/kg
[16] = Compound was evaluated for the apparent pKa (dioxane/water)the ratio 2:1; assay type: physicochemical; conditions: dioxane/water 2:1
[17] = system: Rattus norvegicus; test: Compound was evaluated in vivo for the inhibition of sorbitol accumulation administered orally at a dose of 0.25 mg/kg.; assay type: functional; conditions: route oral
[18] = system: Rattus norvegicus; test: Compound was evaluated in vivo for the inhibition of sorbitol accumulation administered orally at a dose of 5 mg/kg.; assay type: functional; conditions: route oral

Row | Structure (SMILES) | IC50 [2] [nM] | pKa [3] | logP [5] | pKa [7] | ED50 ([9]; iv) [mg/kg] | logD [10] | ED50 [11] [mg/kg] | ED50 [13] [mg/kg] | further results
1 | CC(C)c1ccc2c(CC(=O)O)nn(Cc3nc4ccccc4s3)c(=O)c2c1 | 110 |  |  |  |  |  |  |  | inhibition [1]: inactive
2 | O=C(O)Cc1nn(Cc2nc3cc(C(F)(F)F)ccc3s2)c(=O)c2ccccc12 [ZOPOLRESTAT] |  | 5.46 | 3.43 | 6.38 | 3.6 | 0.55 | 2 |  | IC50 [4]: 220 nM; IC50 [6]: 41 nM; IC50 [8]: 10 nM
3 | COc1ccc2c(C(=S)N(C)CC(=O)O)cccc2c1C(F)(F)F [TOLRESTAT] |  |  |  |  |  |  |  | 26 | IC50 [12]: 15 nM
4 | CN1C(C(=O)Nc2nccs2)=C(O)c2ccccc2S1(=O)=O [SUDOXICAM] |  |  |  |  |  |  |  |  | IC50 [14]: Not Active
5 | O=C(O)Cc1nn(Cc2nc3cc(F)cc(F)c3s2)c(=O)c2ccccc12 | 6.3 | 5.47 | 3.01 | 6.38 |  | 0.05 |  | 4 | inhibition [15]: 80%; ED50 ([9]; oral): 3.2 mg/kg
6 | O=C(O)Cc1nn(Cc2nc3cc(Br)ccc3s2)c(=O)c2ccccc12 | 3.1 |  | 3.35 |  | 5.6 |  | 4.9 |  | pKa [16]: 6.35
7 | O=C1NC(=O)[C@@]2(CCOc3ccc(F)cc32)N1 [SORBINIL] |  |  |  |  |  |  |  | 0.8 | inhibition in vivo at 0.25 mg/kg [17]: 40.1%
8 | O=C(O)Cc1nn(Cc2nc3cc(F)ccc3s2)c(=O)c2ccccc12 | 6.9 | 5.49 | 2.42 | 6.35 | 5.3 | -0.3 | 5.3 |  | inhibition in vivo at 5 mg/kg [18]: 60%
